# In ChEMBL document CHEMBL1671716, “Antimicrobial susceptibility patterns for recent clinical isolates of anaerobic bacteria in South Korea” (2010):
# Tested on: Peptoniphilus asaccharolyticus
# Test: Antimicrobial activity against Peptoniphilus asaccharolyticus assessed as percent susceptible isolates after 48 hrs by agar dilution method
# Type: functional
# How it was run: (§1)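 CLSI agar dilution (M11-A7); inoculum 10^5 CFU applied by replicator; plates incubated anaerobically 48 h at 37°C. For piperacillin-tazobactam, tazobactam held constant at 4 μg/ml.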
row,SMILES,Activity
1,CCC[C@@H]1C[C@@H](C(=O)N[C@@H]([C@H]2O[C@H](SC)[C@H](O)[C@@H](O)[C@H]2O)[C@H](C)Cl)N(C)C1 [CLINDAMYCIN],67%

# Tested on: Peptoniphilus asaccharolyticus
# Test: Antimicrobial activity against Peptoniphilus asaccharolyticus assessed as percent resistant isolates after 48 hrs by agar dilution method
# Type: functional
# How it was run: (§2)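 CLSI agar dilution on recent Korean clinical anaerobe isolates. Inoculum 10^5 CFU per spot by replicator. Plates incubated in an anaerobic chamber at 37°C for 48 h. For piperacillin plus tazobactam, tazobactam was held constant at 4 μg/ml. Resistance and susceptibility rates derived from MICs.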
row,SMILES,Activity
1,CCC[C@@H]1C[C@@H](C(=O)N[C@@H]([C@H]2O[C@H](SC)[C@H](O)[C@@H](O)[C@H]2O)[C@H](C)Cl)N(C)C1 [CLINDAMYCIN],33%

# Tested on: Finegoldia magna
# Test: Antimicrobial activity against Finegoldia magna assessed as percent susceptible isolates after 48 hrs by agar dilution method
# Type: functional
# How it was run: as §1
row,SMILES,Activity
1,CCC[C@@H]1C[C@@H](C(=O)N[C@@H]([C@H]2O[C@H](SC)[C@H](O)[C@@H](O)[C@H]2O)[C@H](C)Cl)N(C)C1 [CLINDAMYCIN],73%

# Tested on: Finegoldia magna
# Test: Antimicrobial activity against Finegoldia magna assessed as percent resistant isolates after 48 hrs by agar dilution method
# Type: functional
# How it was run: as §2
row,SMILES,Activity
1,CCC[C@@H]1C[C@@H](C(=O)N[C@@H]([C@H]2O[C@H](SC)[C@H](O)[C@@H](O)[C@H]2O)[C@H](C)Cl)N(C)C1 [CLINDAMYCIN],13%

# Tested on: Clostridioides difficile
# Test: Antimicrobial activity against Clostridium difficile assessed as percent susceptible isolates after 48 hrs by agar dilution method
# Type: functional
row,SMILES,Activity
1,CCC[C@@H]1C[C@@H](C(=O)N[C@@H]([C@H]2O[C@H](SC)[C@H](O)[C@@H](O)[C@H]2O)[C@H](C)Cl)N(C)C1 [CLINDAMYCIN],8%

# Tested on: Clostridioides difficile
# Test: Antimicrobial activity against Clostridium difficile assessed as percent resistant isolates after 48 hrs by agar dilution method
# Type: functional
row,SMILES,Activity
1,CCC[C@@H]1C[C@@H](C(=O)N[C@@H]([C@H]2O[C@H](SC)[C@H](O)[C@@H](O)[C@H]2O)[C@H](C)Cl)N(C)C1 [CLINDAMYCIN],83%

# Tested on: Schaalia odontolytica
# Test: Antimicrobial activity against Actinomyces odontolyticus after 48 hrs by agar dilution method
# Type: functional
# How it was run: (§3)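 MICs on clinical anaerobe isolates by the CLSI agar dilution method. Inoculum of 10^5 CFU applied with a Steers replicator. Plates incubated 48 h at 37°C in an anaerobic chamber.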
SMILES,MIC,MIC50,MIC90
CCC[C@@H]1C[C@@H](C(=O)N[C@@H]([C@H]2O[C@H](SC)[C@H](O)[C@@H](O)[C@H]2O)[C@H](C)Cl)N(C)C1 [CLINDAMYCIN],0.06 µg/mL,0.06 µg/mL,> 128 µg/mL

# Tested on: Schaalia odontolytica
# Test: Antimicrobial activity against Actinomyces odontolyticus assessed as percent susceptible isolates after 48 hrs by agar dilution method
# Type: functional
row,SMILES,Activity
1,CCC[C@@H]1C[C@@H](C(=O)N[C@@H]([C@H]2O[C@H](SC)[C@H](O)[C@@H](O)[C@H]2O)[C@H](C)Cl)N(C)C1 [CLINDAMYCIN],85%

# Tested on: Schaalia odontolytica
# Test: Antimicrobial activity against Actinomyces odontolyticus assessed as percent resistant isolates after 48 hrs by agar dilution method
# Type: functional
# How it was run: as §2
row,SMILES,Activity
1,CCC[C@@H]1C[C@@H](C(=O)N[C@@H]([C@H]2O[C@H](SC)[C@H](O)[C@@H](O)[C@H]2O)[C@H](C)Cl)N(C)C1 [CLINDAMYCIN],15%

# Tested on: Actinomyces israelii
# Test: Antimicrobial activity against Actinomyces israelii assessed as percent susceptible isolates after 48 hrs by agar dilution method
# Type: functional
row,SMILES,Activity
1,CCC[C@@H]1C[C@@H](C(=O)N[C@@H]([C@H]2O[C@H](SC)[C@H](O)[C@@H](O)[C@H]2O)[C@H](C)Cl)N(C)C1 [CLINDAMYCIN],85%

# Tested on: Actinomyces israelii
# Test: Antimicrobial activity against Actinomyces israelii assessed as percent resistant isolates after 48 hrs by agar dilution method
# Type: functional
# How it was run: as §2
row,SMILES,Activity
1,CCC[C@@H]1C[C@@H](C(=O)N[C@@H]([C@H]2O[C@H](SC)[C@H](O)[C@@H](O)[C@H]2O)[C@H](C)Cl)N(C)C1 [CLINDAMYCIN],15%

# Tested on: Schaalia meyeri
# Test: Antimicrobial activity against Actinomyces meyeri assessed as percent susceptible isolates after 48 hrs by agar dilution method
# Type: functional
row,SMILES,Activity
1,CCC[C@@H]1C[C@@H](C(=O)N[C@@H]([C@H]2O[C@H](SC)[C@H](O)[C@@H](O)[C@H]2O)[C@H](C)Cl)N(C)C1 [CLINDAMYCIN],85%

# Tested on: Actinomyces naeslundii
# Test: Antimicrobial activity against Actinomyces naeslundii after 48 hrs by agar dilution method
# Type: functional
# How it was run: as §3
SMILES,MIC,MIC50,MIC90
CCC[C@@H]1C[C@@H](C(=O)N[C@@H]([C@H]2O[C@H](SC)[C@H](O)[C@@H](O)[C@H]2O)[C@H](C)Cl)N(C)C1 [CLINDAMYCIN],0.06 µg/mL,0.06 µg/mL,> 128 µg/mL

# Tested on: Actinomyces naeslundii
# Test: Antimicrobial activity against Actinomyces naeslundii assessed as percent susceptible isolates after 48 hrs by agar dilution method
# Type: functional
row,SMILES,Activity
1,CCC[C@@H]1C[C@@H](C(=O)N[C@@H]([C@H]2O[C@H](SC)[C@H](O)[C@@H](O)[C@H]2O)[C@H](C)Cl)N(C)C1 [CLINDAMYCIN],85%

# Tested on: Bifidobacterium adolescentis
# Test: Antimicrobial activity against Bifidobacterium adolescentis assessed as percent susceptible isolates after 48 hrs by agar dilution method
# Type: functional
row,SMILES,Activity
1,CCC[C@@H]1C[C@@H](C(=O)N[C@@H]([C@H]2O[C@H](SC)[C@H](O)[C@@H](O)[C@H]2O)[C@H](C)Cl)N(C)C1 [CLINDAMYCIN],85%

# Tested on: Bifidobacterium adolescentis
# Test: Antimicrobial activity against Bifidobacterium adolescentis assessed as percent resistant isolates after 48 hrs by agar dilution method
# Type: functional
# How it was run: as §2
row,SMILES,Activity
1,CCC[C@@H]1C[C@@H](C(=O)N[C@@H]([C@H]2O[C@H](SC)[C@H](O)[C@@H](O)[C@H]2O)[C@H](C)Cl)N(C)C1 [CLINDAMYCIN],8%

# Tested on: Bifidobacterium sp.
# Test: Antimicrobial activity against Bifidobacterium sp. after 48 hrs by agar dilution method
# Type: functional
# How it was run: as §3
SMILES,MIC,MIC50,MIC90
CCC[C@@H]1C[C@@H](C(=O)N[C@@H]([C@H]2O[C@H](SC)[C@H](O)[C@@H](O)[C@H]2O)[C@H](C)Cl)N(C)C1 [CLINDAMYCIN],0.06 µg/mL,0.06 µg/mL,> 128 µg/mL

# Tested on: Bifidobacterium sp.
# Test: Antimicrobial activity against Bifidobacterium sp. assessed as percent susceptible isolates after 48 hrs by agar dilution method
# Type: functional
# How it was run: as §1
row,SMILES,Activity
1,CCC[C@@H]1C[C@@H](C(=O)N[C@@H]([C@H]2O[C@H](SC)[C@H](O)[C@@H](O)[C@H]2O)[C@H](C)Cl)N(C)C1 [CLINDAMYCIN],85%

# Tested on: Bifidobacterium sp.
# Test: Antimicrobial activity against Bifidobacterium sp. assessed as percent resistant isolates after 48 hrs by agar dilution method
# Type: functional
# How it was run: as §2
row,SMILES,Activity
1,CCC[C@@H]1C[C@@H](C(=O)N[C@@H]([C@H]2O[C@H](SC)[C@H](O)[C@@H](O)[C@H]2O)[C@H](C)Cl)N(C)C1 [CLINDAMYCIN],15%

# Tested on: Eggerthella lenta
# Test: Antimicrobial activity against Eubacterium lentum after 48 hrs by agar dilution method
# Type: functional
# How it was run: as §1
SMILES,MIC,MIC50,MIC90
CCC[C@@H]1C[C@@H](C(=O)N[C@@H]([C@H]2O[C@H](SC)[C@H](O)[C@@H](O)[C@H]2O)[C@H](C)Cl)N(C)C1 [CLINDAMYCIN],0.06 µg/mL,0.06 µg/mL,> 128 µg/mL

# Tested on: Eubacterium sp.
# Test: Antimicrobial activity against Eubacterium sp. assessed as percent susceptible isolates after 48 hrs by agar dilution method
# Type: functional
# How it was run: as §1
row,SMILES,Activity
1,CCC[C@@H]1C[C@@H](C(=O)N[C@@H]([C@H]2O[C@H](SC)[C@H](O)[C@@H](O)[C@H]2O)[C@H](C)Cl)N(C)C1 [CLINDAMYCIN],85%

# Tested on: Eubacterium sp.
# Test: Antimicrobial activity against Eubacterium sp. assessed as percent resistant isolates after 48 hrs by agar dilution method
# Type: functional
# How it was run: as §2
row,SMILES,Activity
1,CCC[C@@H]1C[C@@H](C(=O)N[C@@H]([C@H]2O[C@H](SC)[C@H](O)[C@@H](O)[C@H]2O)[C@H](C)Cl)N(C)C1 [CLINDAMYCIN],15%
